{"source": "PubChem BioAssay", "key": {"[1]": {"biological_target": "Serine protease HTRA1 (Homo sapiens) (UniProt Q92743)", "assay": "confirming inhibition of human HTRA1 – biochemical, fluorescence polarization, confirmation (AID 540248;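 active means mean inhibition over three repeats above a set limit taken from the earlier primary screen, cut at about 37% in these data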;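 further: 0% = HTRA1 with DMSO and 100% = wells lacking HTRA1; inhibitors block probe binding so polarization drops and inhibition rises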)", "settings": "recombinant HTRA1, FP-rhodamine activity-based probe, at 5.96 µM, active compounds read high"}, "[2]": {"assay": "BSA probe fluorescence interference – biochemical, TAMRA-labeled BSA, counter-screen for TCR-CD3 interaction inhibitor project (AID 652035; in the data active means inhibition above about 23%;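 further: 0% = buffer low control and 100% = reference high control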)", "settings": "TAMRA-labeled BSA probe fluorescence counterscreen; at 9.4 µM; active compounds read high"}, "[3]": {"tested_on": "T-cell receptor (TCR)-CD3 interaction, human", "assay": "blockers of TCR binding to CD3 – biochemical, fluorescence, TAMRA-labeled TCR probe, confirmation (AID 652036; in the data active means inhibition above about 19%)", "settings": "TAMRA-labeled TCR probe fluorescence binding assay; at 9.4 µM; active compounds read high"}, "[4]": {"biological_target": "Toll-like receptor 9 (Homo sapiens) (UniProt Q9NR96)", "sequence (Q9NR96 whole entry, looked up)": "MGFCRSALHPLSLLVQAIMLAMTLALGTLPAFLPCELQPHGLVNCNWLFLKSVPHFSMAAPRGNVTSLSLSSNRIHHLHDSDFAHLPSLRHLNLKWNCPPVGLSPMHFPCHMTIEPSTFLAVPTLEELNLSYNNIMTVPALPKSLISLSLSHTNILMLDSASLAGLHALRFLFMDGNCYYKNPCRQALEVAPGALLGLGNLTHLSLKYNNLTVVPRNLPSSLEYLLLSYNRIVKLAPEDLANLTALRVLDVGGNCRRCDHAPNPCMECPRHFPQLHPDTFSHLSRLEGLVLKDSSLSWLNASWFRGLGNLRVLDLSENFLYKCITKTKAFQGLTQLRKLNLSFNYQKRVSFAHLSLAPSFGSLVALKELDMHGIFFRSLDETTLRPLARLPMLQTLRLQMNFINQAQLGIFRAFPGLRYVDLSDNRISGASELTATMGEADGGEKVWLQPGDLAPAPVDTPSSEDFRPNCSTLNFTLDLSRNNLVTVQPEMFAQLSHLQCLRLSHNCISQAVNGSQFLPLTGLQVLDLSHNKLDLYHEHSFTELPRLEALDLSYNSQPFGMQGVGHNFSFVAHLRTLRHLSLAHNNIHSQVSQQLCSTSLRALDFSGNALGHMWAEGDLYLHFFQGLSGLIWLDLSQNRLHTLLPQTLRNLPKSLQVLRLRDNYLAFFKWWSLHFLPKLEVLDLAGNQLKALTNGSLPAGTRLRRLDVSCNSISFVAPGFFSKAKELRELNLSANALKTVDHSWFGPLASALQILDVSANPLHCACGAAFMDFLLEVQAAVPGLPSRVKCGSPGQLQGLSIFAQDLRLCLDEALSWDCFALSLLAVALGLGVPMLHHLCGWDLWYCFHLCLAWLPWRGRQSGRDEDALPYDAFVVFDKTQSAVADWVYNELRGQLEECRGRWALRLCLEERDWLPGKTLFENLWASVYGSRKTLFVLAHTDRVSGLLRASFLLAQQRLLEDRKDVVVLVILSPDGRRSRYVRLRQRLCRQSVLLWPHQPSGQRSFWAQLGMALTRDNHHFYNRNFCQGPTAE", "assay": "disruptors of TLR9 binding to MyD88 – cell-based, CHO, BLA complementation, fluorescence, triplicate, confirmation (AID 540250;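 active means mean inhibition across three repeats above about 21% taken from the earlier screen, limit read from the data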;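 further: blue over green emission ratio reports constitutive TLR9 MyD88 association via BLA complementation; 0% = DMSO vehicle wells and 100% = clavulanate BLA inhibitor wells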)", "settings": "CCF4 FRET ratio, at 4.98 µM, active compounds read high"}, "[5]": {"assay": "BLA reporter readout interference – cell-based, fluorescence, artefact control for TLR9-MyD88 binding inhibitor project (AID 540251;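 active means mean inhibition above a 50% cutoff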;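 further: 0% = DMSO alone and 100% = clavulanate blocking BLA; higher means less blue over green ratio so more BLA blockade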)", "settings": "CHO-BLA cells, CCF4 FRET ratio, at 4.98 µM, active compounds read high"}, "[6]": {"assay": "CHO cell viability loss – luminescence, single concentration, cytotoxicity control for TLR9-MyD88 binding inhibitor project (AID 588336)", "settings": "TLR9-MyD88 CHO cells cytotoxicity, at 4.98 µM, active compounds read high"}, "[7]": {"biological_target": "Receptor-interacting serine/threonine-protein kinase 2 (Homo sapiens) (UniProt O43353)", "sequence (O43353 whole entry, looked up)": "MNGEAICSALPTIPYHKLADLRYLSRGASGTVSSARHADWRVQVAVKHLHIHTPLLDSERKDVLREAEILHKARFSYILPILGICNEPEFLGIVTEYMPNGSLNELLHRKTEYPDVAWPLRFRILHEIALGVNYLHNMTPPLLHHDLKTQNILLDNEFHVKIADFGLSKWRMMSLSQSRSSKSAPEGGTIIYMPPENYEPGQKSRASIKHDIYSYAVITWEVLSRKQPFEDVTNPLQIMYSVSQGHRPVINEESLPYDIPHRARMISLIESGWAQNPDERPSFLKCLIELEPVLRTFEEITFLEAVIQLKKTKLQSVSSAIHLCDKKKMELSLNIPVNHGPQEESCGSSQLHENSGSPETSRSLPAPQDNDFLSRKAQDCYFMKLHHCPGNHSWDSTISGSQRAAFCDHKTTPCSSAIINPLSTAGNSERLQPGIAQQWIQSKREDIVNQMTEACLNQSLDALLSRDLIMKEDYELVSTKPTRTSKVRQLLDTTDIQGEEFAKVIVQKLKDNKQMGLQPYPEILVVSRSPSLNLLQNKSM", "assay": "inhibitors of RIPK2 association with NOD2 – fluorescence, CHO cells, BLA complementation, triplicate, confirmation (AID 624370;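 active means mean inhibition across replicates above a set limit taken from the earlier primary screen, cut at about 21% in these data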;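 further: 0% = DMSO-only wells and the high end = clavulanate BLA-blocked wells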)", "settings": "CCF4 FRET, at 4.98 µM, active compounds read high"}, "[8]": {"assay": "BLA reporter readout interference – cell-based, CHO-K1 CMV-bla, CCF4 FRET, fluorescence, artefact control for NOD2-RIPK2 interaction inhibitor project, confirmation (AID 624371;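 active means mean inhibition above the low-control mean inhibition plus three low-control SD, cut at about 11% in these data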;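 further: 0% = DMSO only wells and 100% = clavulanate high control wells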)", "settings": "CCF4 FRET ratio, counterscreen, at 4.98 µM, active compounds read high"}, "[9]": {"biological_target": "(Lyso)-N-acylphosphatidylethanolamine lipase (Mus musculus) (UniProt Q8VD66)", "sequence (Q8VD66 whole entry, looked up)": "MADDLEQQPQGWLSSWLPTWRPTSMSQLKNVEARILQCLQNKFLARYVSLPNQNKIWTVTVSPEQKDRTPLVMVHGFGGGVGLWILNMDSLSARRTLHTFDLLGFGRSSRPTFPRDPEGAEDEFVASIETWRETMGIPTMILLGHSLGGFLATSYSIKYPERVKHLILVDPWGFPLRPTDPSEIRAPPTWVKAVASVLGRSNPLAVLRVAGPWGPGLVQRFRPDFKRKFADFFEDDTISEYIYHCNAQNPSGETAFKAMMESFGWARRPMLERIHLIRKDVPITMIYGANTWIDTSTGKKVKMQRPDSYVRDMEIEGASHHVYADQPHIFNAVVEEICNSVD", "assay": "mouse ABHD4 hydrolase blockers, triplicate – biochemical, fluorescence polarization, confirmation (AID 720658;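 active means mean inhibition across replicates above the hit cutoff set in the primary screen, cut at about 30% in these data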;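 further: 0% = wild-type ABHD4 with DMSO and 100% = catalytically dead S159A mutant with DMSO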)", "settings": "purified mABHD4, FP-Rh probe fluorescence polarization; at 8.92 µM; active compounds read high", "how_it_was_run": "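Also added: Rhodamine-tagged fluorophosphonate probe FP-Rh / Assay system: mouse wild-type ABHD4 enzyme / Evaluation: % inhibition relative to DMSO and S159A mutant controls / Medium: HEPES pH 7.0 buffer with NaCl and Pluronic F-127 / Detection: fluorescence polarization at 525 nm excitation, 598 nm emission / Timing: 45 min compound-enzyme pre-incubation, then 60 min probe incubation, 25 °C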"}}, "note": "This is one part of the list. A number with no mark means an inactive call. Activity calls are given as the source filed them. Unless noted, no stated cut-off is given here; in the data, active means inhibition above about 11%; inactive means the rest.", "data": [{"compound": "CC(=N\\NC(=O)c1cc(Br)ccc1O)/C(=N/O)C(=O)Nc1ccccc1", "values": [{"measurement": "inhibition", "setting": "[1]", "value": "55.9% (active)"}, {"measurement": "inhibition", "setting": "[2]", "value": -21.4, "unit": "%"}, {"measurement": "inhibition", "setting": "[3]", "value": 16.5, "unit": "%"}]}, {"compound": "O=[N+]([O-])c1ccc(N/N=C/c2ccccc2)cc1", "values": [{"measurement": "inhibition", "setting": "[4]", "value": 13.7, "unit": "%"}, {"measurement": "inhibition", "setting": "[5]", "value": 10.7, "unit": "%"}, {"measurement": "inhibition", "setting": "[6]", "value": 3.89, "unit": "%"}, {"measurement": "inhibition", "setting": "[7]", "value": 17.7, "unit": "%"}, {"measurement": "inhibition", "setting": "[8]", "value": "20% (active)"}]}, {"compound": "CC1(C)CC(=O)C(C2c3ccccc3S(=O)(=O)c3ccccc32)C(=O)C1", "values": [{"measurement": "inhibition", "setting": "[4]", "value": -5.15, "unit": "%"}, {"measurement": "inhibition", "setting": "[5]", "value": -0.53, "unit": "%"}, {"measurement": "inhibition", "setting": "[6]", "value": 2.02, "unit": "%"}]}, {"compound": "O=Nc1c(O)cc(O)c2ccccc12", "values": [{"measurement": "inhibition", "setting": "[1]", "value": 10.1, "unit": "%"}, {"measurement": "inhibition", "setting": "[9]", "value": 11.7, "unit": "%"}]}, {"compound": "COc1cccc(/C=N/Nc2ccc(S(=O)(=O)Nc3ccccc3C(=O)O)cc2[N+](=O)[O-])c1O", "values": [{"measurement": "inhibition", "setting": "[1]", "value": 25.5, "unit": "%"}, {"measurement": "inhibition", "setting": "[9]", "value": "67.4% (active)"}]}, {"compound": "O=C1c2ccccc2C(=O)c2c1cccc2N1CCN(Cc2ccccc2)CC1", "values": [{"measurement": "inhibition", "setting": "[1]", "value": "60.1% (active)"}]}, {"compound": "CCOc1ccc(C2=CC(c3ccccc3)n3ncnc3N2)cc1", "note": "(stereo not drawn)", "values": [{"measurement": "inhibition", "setting": "[4]", "value": -2.09, "unit": "%"}, {"measurement": "inhibition", "setting": "[5]", "value": -1.41, "unit": "%"}, {"measurement": "inhibition", "setting": "[6]", "value": -1.28, "unit": "%"}]}, {"compound": "COc1ccccc1/C=C/C(=O)OCC(=O)NC1CCCCCC1", "values": [{"measurement": "inhibition", "setting": "[4]", "value": -4.73, "unit": "%"}, {"measurement": "inhibition", "setting": "[5]", "value": -6.03, "unit": "%"}, {"measurement": "inhibition", "setting": "[6]", "value": 0.37, "unit": "%"}]}, {"compound": "CS(=O)(=O)c1sc2nc(-c3ccccc3)cc(-c3ccccc3)c2c1N", "values": [{"measurement": "inhibition", "setting": "[4]", "value": "31.1% (active)"}, {"measurement": "inhibition", "setting": "[5]", "value": 31.6, "unit": "%"}, {"measurement": "inhibition", "setting": "[6]", "value": -0.85, "unit": "%"}]}, {"compound": "O=C1C(Cl)=C(Oc2ccccc2)C(=O)c2ccccc21", "values": [{"measurement": "inhibition", "setting": "[4]", "value": "79% (active)"}, {"measurement": "inhibition", "setting": "[5]", "value": 17.5, "unit": "%"}, {"measurement": "inhibition", "setting": "[6]", "value": "96.2% (active)"}]}, {"compound": "NS(=O)(=O)c1ccc(NC(=O)COC(=O)c2c3c(nc4ccccc24)/C(=C\\c2ccc4c(c2)OCO4)CCC3)cc1", "values": [{"measurement": "inhibition", "setting": "[4]", "value": 17.9, "unit": "%"}, {"measurement": "inhibition", "setting": "[5]", "value": 22.2, "unit": "%"}, {"measurement": "inhibition", "setting": "[6]", "value": 0.35, "unit": "%"}, {"measurement": "inhibition", "setting": "[2]", "value": 5.98, "unit": "%"}, {"measurement": "inhibition", "setting": "[3]", "value": 15.7, "unit": "%"}]}]}
